Test results as given in paper PMC4987221 (Bioorganic & medicinal chemistry letters, 2016).
One block for each molecule: values may come before it.

How the values were obtained:
[1] = biological target: T1, rM4 (Rattus norvegicus, UniProt P08485); format: cell-based; conditions: unit not given
T1 sequence (P08485 1-478): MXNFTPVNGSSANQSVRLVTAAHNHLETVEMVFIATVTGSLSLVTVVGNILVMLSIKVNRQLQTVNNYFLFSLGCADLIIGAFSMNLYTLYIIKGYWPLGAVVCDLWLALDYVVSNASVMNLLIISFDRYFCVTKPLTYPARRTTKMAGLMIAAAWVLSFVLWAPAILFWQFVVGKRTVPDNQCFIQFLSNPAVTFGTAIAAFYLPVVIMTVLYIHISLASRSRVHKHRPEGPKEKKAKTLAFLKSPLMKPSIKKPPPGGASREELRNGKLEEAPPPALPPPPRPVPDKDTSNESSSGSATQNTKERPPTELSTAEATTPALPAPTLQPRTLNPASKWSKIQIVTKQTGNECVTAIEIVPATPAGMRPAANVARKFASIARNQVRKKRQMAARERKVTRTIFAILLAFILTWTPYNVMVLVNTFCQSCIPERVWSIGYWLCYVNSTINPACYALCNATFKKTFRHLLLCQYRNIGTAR
How it was run: (§1)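 Functional calcium mobilization in CHO cells expressing M4 with the Gqi5 chimeric G protein (human M4 for line 2, rat M4 for line 3). The test compound was added with a fixed EC20 acetylcholine concentration, and efficacy was expressed as % of the maximal acetylcholine response. For the screening hit, DMSO stock from the screening source plates was used. Values are means of three independent experiments, each run in triplicate.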

[2] = biological target: T2, human M1 (Homo sapiens, UniProt P11229); assay: Built-in HTS counterscreen, human M1; format: cell-based
T2 sequence (P11229 1-460): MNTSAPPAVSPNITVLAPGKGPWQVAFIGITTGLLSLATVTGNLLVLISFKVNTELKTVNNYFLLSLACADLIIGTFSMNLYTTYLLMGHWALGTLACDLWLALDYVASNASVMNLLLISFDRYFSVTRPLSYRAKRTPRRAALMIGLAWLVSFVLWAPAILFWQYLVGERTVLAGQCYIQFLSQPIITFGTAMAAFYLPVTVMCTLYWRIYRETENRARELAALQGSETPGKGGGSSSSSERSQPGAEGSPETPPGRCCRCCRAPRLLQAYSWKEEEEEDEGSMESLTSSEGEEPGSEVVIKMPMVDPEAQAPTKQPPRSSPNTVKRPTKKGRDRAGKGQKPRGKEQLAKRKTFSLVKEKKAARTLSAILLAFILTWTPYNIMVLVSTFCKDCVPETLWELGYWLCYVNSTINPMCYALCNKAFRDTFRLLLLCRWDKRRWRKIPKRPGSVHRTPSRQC

[3] = biological target: T3, human M5 (Homo sapiens, UniProt P08912); assay: Built-in HTS counterscreen, human M5; format: cell-based
T3 sequence (P08912 1-532): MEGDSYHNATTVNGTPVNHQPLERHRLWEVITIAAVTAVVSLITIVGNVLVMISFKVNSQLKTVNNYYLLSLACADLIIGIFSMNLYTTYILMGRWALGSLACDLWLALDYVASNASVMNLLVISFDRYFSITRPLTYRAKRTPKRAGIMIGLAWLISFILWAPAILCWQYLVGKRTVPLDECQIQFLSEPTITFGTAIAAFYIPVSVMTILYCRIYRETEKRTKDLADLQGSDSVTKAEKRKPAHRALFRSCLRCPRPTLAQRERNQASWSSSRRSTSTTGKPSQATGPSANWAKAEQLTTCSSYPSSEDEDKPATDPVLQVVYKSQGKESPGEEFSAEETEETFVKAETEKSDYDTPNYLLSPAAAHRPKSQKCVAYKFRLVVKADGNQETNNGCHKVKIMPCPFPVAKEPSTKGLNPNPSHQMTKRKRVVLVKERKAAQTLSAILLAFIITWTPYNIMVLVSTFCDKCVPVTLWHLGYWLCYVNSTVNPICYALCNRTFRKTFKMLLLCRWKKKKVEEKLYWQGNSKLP

[4] = Hepatic microsomal intrinsic clearance, rat; format: in vitro ADME; conditions: for predicted hepatic clearance rCLhep: rat, from microsomal CLint
How it was run: (§2)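 Intrinsic clearance was measured in hepatic microsomes (human for line 4, rat for line 5), and predicted hepatic clearance was calculated from the microsomal CLint. Data come from a single experiment run in triplicate.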

[5] = biological target: T4, hM4 (Homo sapiens, UniProt P08173); format: cell-based
T4 sequence (P08173 1-479): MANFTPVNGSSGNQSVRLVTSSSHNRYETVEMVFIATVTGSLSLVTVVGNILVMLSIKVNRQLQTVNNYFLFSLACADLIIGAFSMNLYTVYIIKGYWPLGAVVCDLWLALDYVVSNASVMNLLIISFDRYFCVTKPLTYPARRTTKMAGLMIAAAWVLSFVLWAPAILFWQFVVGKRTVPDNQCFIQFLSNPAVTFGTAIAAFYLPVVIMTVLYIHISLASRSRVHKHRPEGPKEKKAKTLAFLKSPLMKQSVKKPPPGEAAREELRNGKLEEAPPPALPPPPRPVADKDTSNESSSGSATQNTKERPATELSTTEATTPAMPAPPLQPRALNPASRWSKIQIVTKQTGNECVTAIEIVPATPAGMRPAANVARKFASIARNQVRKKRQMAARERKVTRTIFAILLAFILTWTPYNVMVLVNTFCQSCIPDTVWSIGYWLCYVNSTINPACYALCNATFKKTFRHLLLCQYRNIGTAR
How it was run: as §1

[6] = Hepatic microsomal intrinsic clearance, human; format: in vitro ADME
How it was run: as §2

[7] = Metabolite identification in human cryopreserved hepatocytes; format: in vitro ADME; conditions: secondary alcohol 18 as the single major metabolite
[8] = rat hepatic microsomes, in words
[9] = human hepatic microsomes, in words

rM4 ACh Max [1]: 80.5±6.3 | activity on human M1 [2]: inactive | activity on human M5 [3]: inactive | in vitro intrinsic clearance (CLint) [4, 8]: very high | predicted hepatic clearance (CLhep) [4, 8]: near hepatic blood flow rates | human M4 % ACh Max ([5]; HTS hit, using DMSO stock from the source plates): 76% | hM4 ACh Max ([5]; unit not given): 76.8±4.1 | in vitro intrinsic clearance (CLint) [6, 9]: very high | predicted hepatic clearance (CLhep) [6, 9]: near hepatic blood flow rates
SMILES: Cc1nc2sc(C(=O)c3ccccc3)c(N)c2c(C)c1C [Cpd 7]

predicted hepatic clearance rCLhep [4]: 62 mL/min/kg | predicted hepatic clearance hCLhep ([6]; human, from microsomal CLint): 18 mL/min/kg
SMILES: Cc1cc(C)c2c(N)c(C(=O)CCc3ccncc3)sc2n1 [Cpd 19]

predicted hepatic clearance rCLhep [4]: 62 mL/min/kg
SMILES: COc1ccc(CCC(=O)c2sc3nnc(C)c(C)c3c2N)cc1F [Cpd 20]

SMILES: Cc1cc(C)c2c(N)c(C(=O)c3ccncc3)sc2n1 [Cpd 12f]
metabolism route (Met ID) [7]: rapid, and near quantitative, reductive metabolism
